Reference: paper PMC3823100 (Journal of Cellular and Molecular Medicine, 2011)
Read-outs that look alike come from different tables or passages of the source.

What was measured:
Assay type in all cases: cell-based, human
HFF-1 fibroblasts = assay: MTT cytotoxicity assay, non-tumour cells; conditions: read-out: IC50 (μM) ± S.D. HFF-1, 72 hrs treatment, MTT test
SW480 cells = assay: MTT cytotoxicity assay; conditions: read-out: IC50 (μM) ± S.D. SW480; 72 hrs treatment, MTT test
Outline: (§1)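 Cells grown with 10% foetal calf serum, penicillin/streptomycin and 2 mM L-glutamine (HCT-15 in RPMI, SW480 in DMEM). Exposed 72 hrs to increasing concentrations diluted from 1 mg/ml stocks in physiological solution, then MTT read-out. Mean absorbance per dose expressed as % of control versus concentration. IC50 from four-parameter logistic fit. Means ± S.D. of at least three measurements.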

DLD1 cells = assay: MTT cytotoxicity assay; conditions: read-out: IC50 (μM) ± S.D. DLD1; 72 hrs treatment, MTT test
HCT-15 cells = assay: MTT cytotoxicity assay; conditions: read-out: IC50 (μM) ± S.D. HCT-15; 72 hrs treatment, MTT test
Outline: as §1

LoVo cells [1] = assay: MTT cytotoxicity assay; conditions: read-out: IC50 (μM) ± S.D. LoVo, MTT test
MRC-5 fibroblasts = assay: MTT cytotoxicity assay, non-tumour cells; conditions: read-out: IC50 (μM) ± S.D. MRC-5, 72 hrs treatment, MTT test
LoVo cells [2] = assay: Nuclear DNA fragmentation ELISA; conditions: 12 hr treatment, IC50 concentration
LoVo–OxPt cells = assay: MTT cytotoxicity assay, oxaliplatin-resistant cells; conditions: read-out: IC50 (μM) ± S.D. LoVo–OxPt; 48 hrs treatment, MTT test
LoVo cells [3] = assay: Alkaline single-cell gel electrophoresis assay; conditions: 12 hrs, IC50 concentration
[4] = tested on: cytochrome c release in LoVo cells; assay: Cytochrome c release; conditions: IC50 concentration, 12 hrs (CP also 6 and 24 hrs)
Outline: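 LoVo cells (30 × 10⁶) were exposed to the test compound for 12 hrs. Cytochrome c release was then assessed by Western blotting. Values are means ± S.D. of at least three measurements.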

[5] = tested on: caspase-3/-7, -6, -8, -9 in LoVo cells; assay: Caspase activation; conditions: 12 or 24 hrs
Outline: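 LoVo cells (10⁶) exposed 12 or 24 hrs, then lysed in 1% Triton X-100, sucrose, 5 mM EDTA, 10 mM Tris-HCl, 2 mM DTT (pH 7.6). Lysate protein incubated 60 min at 37°C with fluorogenic AMC substrates: Ac-DEVD (caspase-3/-7), Ac-VEID (-6), Ac-IETD (-8), Ac-LEHD (-9). AMC release read at ex 370/em 460 nm. Means of at least three independent experiments ± S.D.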

Compound	IC50 (HFF-1 fibroblasts) [µM]	IC50 (SW480 cells) [µM]	IC50 (DLD1 cells) [µM]	IC50 (HCT-15 cells) [µM]	IC50 (LoVo cells [1]; 72 hrs treatment) [µM]	IC50 (MRC-5 fibroblasts) [µM]	increase in histone-DNA formation compared to controls (LoVo cells [2])	IC50 (LoVo–OxPt cells) [µM]	comet appearance / electrophoretic migration of DNA fragments (LoVo cells [3])	cytochrome c release [4]	caspase-3/-7, -6, -8, -9 activity (free AMC) [5]	IC50 (LoVo cells [1]; 48 hrs treatment) [µM]
N.N.[Cl][Pt][Cl] [CisPt, Cisplatin]	23.4 ± 1.97	25.2 ± 3.33	8.01 ± 2.22	16.6 ± 2.63	9.02 ± 1.34	19.7 ± 1.31						
O=C1[O][Pt]2([NH][C@@H]3CCCC[C@H]3[NH]2)[O]C1=O [OxPt, oxaliplatin]	27.1 ± 1.29	4.2 ± 0.75	5.81 ± 1.93	2.37 ± 0.58	0.33 ± 0.17	23.9 ± 1.35	roughly 30 fold	10.9 ± 1.34	significant increase in comet appearance	substantial cytohrome c release	substantial activation of all caspases	2.05 ± 0.43
